Source: ChEMBL document CHEMBL2331352, “Syntheses and anti-allergic activity of 2-((bis(trimethylsilyl)methylthio/methylsulfonyl)methyl)-5-aryl-1,3,4-oxadiazoles” (Eur J Med Chem, 2013)
Active and inactive are the calls of the source. No cut-off for these calls is given here.

How the values were obtained:
RBL-2H3 [1] = assay: Antiallergic activity in rat RBL2H3 cells assessed as inhibition of IgE/Ag-induced beta-hexosaminidase activity at 50 uM incubated for 30 mins by spectrophotometric analysis; type: functional, cell-based
In short: (§1)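 RBL-2H3 cells (2 × 10⁵/well) were sensitized overnight with anti-DNP IgE at 200 ng/mL and washed twice in PIPES buffer (25 mM PIPES, pH 7.2, 0.1% BSA, 1 mM CaCl₂, 5.6 mM glucose). They were pretreated 30 min at 37 °C with compound, then challenged with DNP-HSA 25 ng/mL for 15 min at 37 °C and chilled on ice. Supernatant was mixed with p-nitrophenyl-N-acetyl-glucosaminide in 0.1 M citrate pH 4.5 for 1 h at 37 °C. Reaction was stopped with 0.1 M carbonate pH 10.5 and read at 405 nm. Mean ± S.D. of three independent experiments, each in triplicate.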

RBL-2H3 [2] = assay: Antiallergic activity in rat RBL2H3 cells assessed as inhibition of IgE/Ag-induced beta-hexosaminidase activity at 100 uM incubated for 30 mins by spectrophotometric analysis; type: functional, cell-based; in short: as §1
RBL-2H3 [3] = assay: Antiallergic activity in rat RBL2H3 cells assessed as inhibition of IgE/Ag-induced beta-hexosaminidase activity incubated for 30 mins by spectrophotometric analysis; type: functional, cell-based; conditions: for IC50: RBL-2H3, 0.5 h; in short: as §1
RBL-2H3 [4] = assay: Cytotoxicity against rat RBL2H3 cells at 50 to 100 uM after 24 hrs by Ez-cytox assay; type: cell-based; conditions: rbl-2h3, 24 h
In short: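 IgE-sensitized RBL-2H3 cells (overnight, 200 ng/mL DNP-specific IgE) were exposed to compound at 0, 50 or 100 concentrations at 37 °C for 23–24 h. EZ-Cytox reagent was added at 10% of volume for 1 h at 37 °C and absorbance read at 450 nm. Viability is given as % of untreated control; mean ± S.D. of three independent experiments, each in triplicate.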

Structure (SMILES) | IC50 (RBL-2H3 [3]) | inhibition (RBL-2H3 [1]) | inhibition (RBL-2H3 [2]) | inhibition (RBL-2H3 [3]) | Activity (RBL-2H3 [4])
C[Si](C)(C)C(SCc1nnc(-c2ccccc2)o1)[Si](C)(C)C | 98.8 µM | Active | Active | Dose-dependent effect | 
C[Si](C)(C)C(SCc1nnc(-c2ccc(Cl)cc2)o1)[Si](C)(C)C |  |  | Active | Dose-dependent effect | 
Cc1ccc(-c2nnc(CSC([Si](C)(C)C)[Si](C)(C)C)o2)cc1 |  |  | Active | Dose-dependent effect | 

Second part, led by results:

IC50 (RBL-2H3 [3]) | Structure (SMILES) | inhibition (RBL-2H3 [1]) | inhibition (RBL-2H3 [2]) | inhibition (RBL-2H3 [3]) | Activity (RBL-2H3 [4])
37.2 µM | C[Si](C)(C)C([Si](C)(C)C)S(=O)(=O)Cc1nnc(-c2ccccc2)o1 |  | Active | Dose-dependent effect | Non-toxic
75.5 µM | C[Si](C)(C)C([Si](C)(C)C)S(=O)(=O)Cc1nnc(-c2ccc(Cl)cc2)o1 |  | Active | Dose-dependent effect | Non-toxic
62.3 µM | Cc1ccc(-c2nnc(CS(=O)(=O)C([Si](C)(C)C)[Si](C)(C)C)o2)cc1 |  | Active | Dose-dependent effect | Non-toxic
